Key:
[1] = target: T1, Sodium- and chloride-dependent glycine transporter 1 (Homo sapiens, UniProt P48067); assay: Inhibition of [3H]glycine uptake at GlyT1
T1 sequence (P48067 whole entry): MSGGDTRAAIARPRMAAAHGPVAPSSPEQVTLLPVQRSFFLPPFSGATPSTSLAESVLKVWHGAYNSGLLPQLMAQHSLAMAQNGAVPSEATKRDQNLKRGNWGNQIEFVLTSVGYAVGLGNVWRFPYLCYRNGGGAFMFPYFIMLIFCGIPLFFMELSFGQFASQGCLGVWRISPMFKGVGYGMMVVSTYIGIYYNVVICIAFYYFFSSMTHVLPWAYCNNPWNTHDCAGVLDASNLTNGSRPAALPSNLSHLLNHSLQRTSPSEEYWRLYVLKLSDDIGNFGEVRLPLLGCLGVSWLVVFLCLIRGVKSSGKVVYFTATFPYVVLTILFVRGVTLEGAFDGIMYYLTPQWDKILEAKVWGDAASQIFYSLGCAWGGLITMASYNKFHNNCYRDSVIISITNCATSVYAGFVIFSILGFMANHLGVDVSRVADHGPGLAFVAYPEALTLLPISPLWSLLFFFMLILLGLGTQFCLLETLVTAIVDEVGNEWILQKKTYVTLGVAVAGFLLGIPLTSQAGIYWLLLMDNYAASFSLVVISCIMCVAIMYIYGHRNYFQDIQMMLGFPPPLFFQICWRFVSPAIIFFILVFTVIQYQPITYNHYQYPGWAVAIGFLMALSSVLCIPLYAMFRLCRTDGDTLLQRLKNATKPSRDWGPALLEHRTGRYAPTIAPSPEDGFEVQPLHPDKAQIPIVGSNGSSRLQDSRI

[2] = target: T2, Sodium- and chloride-dependent glycine transporter 2 (Homo sapiens, UniProt Q9Y345); assay: Inhibition of [3H]glycine uptake at GlyT2
T2 sequence (Q9Y345 whole entry): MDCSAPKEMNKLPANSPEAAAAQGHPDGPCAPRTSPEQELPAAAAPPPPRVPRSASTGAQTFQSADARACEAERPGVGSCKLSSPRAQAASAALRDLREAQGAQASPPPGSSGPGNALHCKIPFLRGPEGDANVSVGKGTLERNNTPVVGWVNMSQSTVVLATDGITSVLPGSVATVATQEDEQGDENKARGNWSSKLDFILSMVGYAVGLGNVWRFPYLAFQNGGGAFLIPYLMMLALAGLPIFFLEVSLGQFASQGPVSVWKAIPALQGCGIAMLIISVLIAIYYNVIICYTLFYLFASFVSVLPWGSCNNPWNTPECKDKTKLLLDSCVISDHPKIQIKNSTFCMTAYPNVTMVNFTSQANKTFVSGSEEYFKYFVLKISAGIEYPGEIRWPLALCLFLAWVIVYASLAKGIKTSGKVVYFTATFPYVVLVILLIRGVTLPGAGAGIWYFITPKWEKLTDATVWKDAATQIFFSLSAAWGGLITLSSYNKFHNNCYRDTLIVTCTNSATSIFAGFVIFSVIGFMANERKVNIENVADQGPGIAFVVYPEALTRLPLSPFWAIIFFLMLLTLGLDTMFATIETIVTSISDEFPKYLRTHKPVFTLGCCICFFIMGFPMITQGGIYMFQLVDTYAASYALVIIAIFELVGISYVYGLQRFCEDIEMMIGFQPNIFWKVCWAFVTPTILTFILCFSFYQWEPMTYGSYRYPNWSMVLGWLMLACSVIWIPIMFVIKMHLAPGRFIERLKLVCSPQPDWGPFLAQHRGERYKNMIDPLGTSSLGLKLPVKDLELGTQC

[3] = target: Nociceptin receptor (Homo sapiens, UniProt P41146); assay: Displacement of [3H]NOP from human NOP receptor expressed in HEK293 cells; type: cell-based
Procedure, shortened: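 Radioligand binding using membranes from HEK293 cells stably (permanently) transfected with human NOP receptor; displacement of [3H]-NOP measured.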

Nociceptin receptor, sequence (P41146 whole entry): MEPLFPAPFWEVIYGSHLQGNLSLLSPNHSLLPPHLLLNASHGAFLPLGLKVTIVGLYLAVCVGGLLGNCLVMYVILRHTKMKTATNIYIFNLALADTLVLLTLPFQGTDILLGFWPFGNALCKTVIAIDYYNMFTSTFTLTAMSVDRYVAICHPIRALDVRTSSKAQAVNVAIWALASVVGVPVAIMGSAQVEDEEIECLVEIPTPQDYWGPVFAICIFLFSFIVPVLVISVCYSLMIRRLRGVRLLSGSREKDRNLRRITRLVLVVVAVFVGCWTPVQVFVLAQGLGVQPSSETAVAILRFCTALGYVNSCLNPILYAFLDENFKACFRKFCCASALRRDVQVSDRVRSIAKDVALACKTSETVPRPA

SMILES: COc1ccc(C2CNC(=O)C23CCN(C2CCCCC2c2ccc(C)cc2)CC3)cc1 (single isomer, unassigned; diastereomer 1)
- EC50 [1]: 1.13 µM

SMILES: O=C1NC[C@H](c2ccc(F)cc2)C12CCN([C@H]1CCCC[C@H]1c1ccc(F)cc1)CC2
- EC50 [2]: 8.36 µM
- EC50 [1]: 1.3 µM

SMILES: O=C1NC[C@H](c2ccc(F)cc2)C12CCN([C@@H]1CCCC[C@@H]1c1ccc(F)cc1)CC2
- EC50 [2]: 39.9 µM
- EC50 [1]: 0.036 µM
- IC50 [3]: > 10 µM

SMILES: O=C1NC[C@H](c2ccccc2)C12CCN([C@H]1CCCC[C@H]1c1ccccc1)CC2
- EC50 [1]: 0.061 µM
- IC50 [3]: > 10 µM

SMILES: O=C1NCC(c2ccc(Cl)c(Cl)c2)C12CCN(C1CCCCC1c1ccc(F)cc1)CC2 (single isomer, unassigned; diastereomer 2)
- EC50 [1]: 2.19 µM

SMILES: O=C1NC[C@@H](c2ccc(F)cc2)C12CCN([C@@H]1CCCC[C@@H]1c1ccc(F)cc1)CC2
- EC50 [2]: 16.7 µM
- EC50 [1]: 0.043 µM
- IC50 [3]: > 10 µM

SMILES: O=C1NCC(c2ccccc2)C12CCN(C1CCCCC1c1ccccc1)CC2 (stereo unspecified)
- EC50 [2]: 25 µM
- EC50 [1]: 0.232 µM
- IC50 [3]: > 10 µM

SMILES: O=C1NC[C@@H](c2ccc(F)cc2)C12CCN([C@H]1CCCC[C@H]1c1ccc(F)cc1)CC2
- EC50 [2]: > 30 µM
- EC50 [1]: 1.06 µM

SMILES: O=C1NC[C@H](c2ccccc2)C12CCN([C@@H]1CCCC[C@@H]1c1ccccc1)CC2
- EC50 [1]: 2.88 µM

SMILES: O=C1NCC(c2ccc(F)cc2)C12CCN(C1CCCCC1c1ccc(C(F)(F)F)cc1)CC2 (stereo in doubt)
- EC50 [1]: 0.091 µM

SMILES: O=C1NCC(c2ccc(F)cc2)C12CCN(C1CCCCC1c1ccc(C(F)(F)F)cc1)CC2 (single isomer, unassigned; diastereomer 1)
- EC50 [1]: 2.33 µM

SMILES: O=C1NC[C@@H](c2ccccc2)C12CCN([C@@H]1CCCC[C@@H]1c1ccccc1)CC2
- EC50 [1]: 2.83 µM

SMILES: COc1ccc(C2CNC(=O)C23CCN(C2CCCCC2c2ccc(F)cc2)CC3)cc1 (stereo unspecified)
- EC50 [1]: 0.113 µM

SMILES: O=C1NCC(c2ccccc2)C12CCN(C1CCCCC1c1ccc(F)cc1)CC2 (single isomer, unassigned; diastereomer 2)
- EC50 [1]: 0.048 µM

SMILES: COc1ccc(C2CNC(=O)C23CCN(C2CCCCC2c2ccc(C)cc2)CC3)cc1 (single isomer, unassigned; diastereomer 2)
- EC50 [1]: 16.6 µM

SMILES: O=C1NCC(c2ccc(Cl)c(Cl)c2)C12CCN(C1CCCCC1c1ccc(F)cc1)CC2 (single isomer, unassigned; diastereomer 1)
- EC50 [1]: 0.27 µM

SMILES: O=C1NCC(c2ccc(F)cc2)C12CCN(C1CCCCC1c1ccc(C(F)(F)F)cc1)CC2 (single isomer, unassigned; diastereomer 3)
- EC50 [1]: 0.129 µM

SMILES: O=C1NC[C@@H](c2ccccc2)C12CCN([C@H]1CCCC[C@H]1c1ccccc1)CC2
- EC50 [2]: 39.6 µM
- EC50 [1]: 0.246 µM
- IC50 [3]: > 10 µM

SMILES: O=C1NCC(c2ccccc2)C12CCN(C1CCCCC1c1ccc(F)cc1)CC2 (single isomer, unassigned; diastereomer 1)
- EC50 [1]: 0.167 µM

SMILES: O=C1NCC(c2ccc(F)cc2)C12CCN(C1CCCCC1c1ccc(C(F)(F)F)cc1)CC2 (single isomer, unassigned; diastereomer 2)
- EC50 [1]: 0.953 µM
